Data: ChEMBL document CHEMBL4152196, “Design, synthesis and biological evaluation of novel trimethylangelicin analogues targeting nuclear factor kB (NF-kB)” (Eur J Med Chem, 2018)
Active and inactive are the calls of the source. The rule behind the calls is not given here.

Assays:
IB3-1 [1] = test: Inhibition of TNF-alpha induced PDGF-B chain production in human IB3-1 cells at 1 uM preincubated for 5 hrs followed by TNF-alpha stimulation and measured after 24 hrs relative to control; assay type: functional
Summary of the method: (§1)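 IB3-1 cells (CF patient, ΔF508/W1282X, adeno12/SV40-immortalized) grown in LHC-8 with 5% FBS, no gentamycin, 37°C/5% CO₂; 60% confluent monolayers seeded, compound added after 24 h, 5 h before 80 ng/ml TNF-α, then 24 h further incubation. Cytokines in supernatants measured by Bioplex 27-plex Luminex bead assay: beads, detection antibody, streptavidin–phycoerythrin, 30/30/10 min at room temperature.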

Salmonella typhimurium [2] = test: Genotoxicity in Salmonella typhimurium TA1535 assessed as revertant colonies at 1 uL/plate in absence of Sprague-Dawley rat S9 metabolic activation after 72 hrs by Ames test (reference value: 1); assay type: toxicity, organism-based; details: salmonella enterica subsp. enterica serovar typhimurium
Salmonella typhimurium [3] = test: Genotoxicity in Salmonella typhimurium TA98 assessed as revertant colonies at 100 uL/plate in presence of Sprague-Dawley rat S9 metabolic activation after 72 hrs by Ames test (reference value: 1); assay type: toxicity, organism-based; details: salmonella enterica subsp. enterica serovar typhimurium
Salmonella typhimurium [4] = test: Genotoxicity in Salmonella typhimurium TA98 assessed as revertant colonies at 10 uL/plate in presence of Sprague-Dawley rat S9 metabolic activation after 72 hrs by Ames test (reference value: 1); assay type: toxicity, organism-based; details: salmonella enterica subsp. enterica serovar typhimurium
Salmonella typhimurium [5] = test: Genotoxicity in Salmonella typhimurium TA100 assessed as revertant colonies at 50 uL/plate in presence of Sprague-Dawley rat S9 metabolic activation after 72 hrs by Ames test (reference value: 1); assay type: toxicity, organism-based; details: salmonella enterica subsp. enterica serovar typhimurium
IB3-1 [6] = test: Inhibition of TNF-alpha induced IFN-gamma production in human IB3-1 cells at 1 uM preincubated for 5 hrs followed by TNF-alpha stimulation and measured after 24 hrs relative to control; assay type: functional; summary of the method: as §1
U-251 = test: Cytotoxicity against human U251 cells after 2 days by cell counting analysis; assay type: cell-based; details: u-251, 48 h
Salmonella typhimurium [7] = test: Genotoxicity in Salmonella typhimurium TA100 assessed as revertant colonies at 10 uL/plate in absence of Sprague-Dawley rat S9 metabolic activation after 72 hrs by Ames test (reference value: 1); assay type: toxicity, organism-based; details: salmonella enterica subsp. enterica serovar typhimurium
Salmonella typhimurium [8] = test: Genotoxicity in Salmonella typhimurium TA1535 assessed as revertant colonies at 1 uL/plate in presence of Sprague-Dawley rat S9 metabolic activation after 72 hrs by Ames test (reference value: 1); assay type: toxicity, organism-based; details: salmonella enterica subsp. enterica serovar typhimurium
IB3-1 [9] = test: Inhibition of TNF-alpha induced IL-17 production in human IB3-1 cells at 1 uM preincubated for 5 hrs followed by TNF-alpha stimulation and measured after 24 hrs relative to control; assay type: functional; summary of the method: as §1
[10] = Inhibition of NF-kappaB (unknown origin) assessed as decrease in NF-kappaB/DNA interaction using 32P-labeled target NF-kappaB double-stranded oligonucleotide after 30 mins by EMSA; set-up: species or system Homo sapiens
Summary of the method: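 Purified NF-κB p50 (0.1 µl/20 µl, 50 gsu) was combined with 0.25 ng of ³²P-labeled double-stranded NF-κB consensus oligonucleotide. Bound 30 min at room temperature, then run on 6% polyacrylamide in 0.25× TBE at 200 V. IC₅₀ is 50% inhibition of the complex.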

Salmonella typhimurium [11] = test: Genotoxicity in Salmonella typhimurium TA1535 assessed as revertant colonies at 100 uL/plate in absence of Sprague-Dawley rat S9 metabolic activation after 72 hrs by Ames test (reference value: 1); assay type: toxicity, organism-based; details: salmonella enterica subsp. enterica serovar typhimurium
Salmonella typhimurium [12] = test: Genotoxicity in Salmonella typhimurium TA98 assessed as revertant colonies at 10 uL/plate in absence of Sprague-Dawley rat S9 metabolic activation after 72 hrs by Ames test (reference value: 1); assay type: toxicity, organism-based; details: salmonella enterica subsp. enterica serovar typhimurium
Salmonella typhimurium [13] = test: Genotoxicity in Salmonella typhimurium TA100 assessed as revertant colonies at 100 uL/plate in presence of Sprague-Dawley rat S9 metabolic activation after 72 hrs by Ames test (reference value: 1); assay type: toxicity, organism-based; details: salmonella enterica subsp. enterica serovar typhimurium
Salmonella typhimurium [14] = test: Genotoxicity in Salmonella typhimurium TA97A assessed as revertant colonies at 5 uL/plate in absence of Sprague-Dawley rat S9 metabolic activation after 72 hrs by Ames test (reference value: 1); assay type: toxicity, organism-based; details: salmonella enterica subsp. enterica serovar typhimurium
Salmonella typhimurium [15] = test: Genotoxicity in Salmonella typhimurium TA98 assessed as revertant colonies at 1 uL/plate in presence of Sprague-Dawley rat S9 metabolic activation after 72 hrs by Ames test (reference value: 1); assay type: toxicity, organism-based; details: salmonella enterica subsp. enterica serovar typhimurium
Salmonella typhimurium [16] = test: Genotoxicity in Salmonella typhimurium TA97A assessed as revertant colonies at 1 uL/plate in absence of Sprague-Dawley rat S9 metabolic activation after 72 hrs by Ames test (reference value: 1); assay type: toxicity, organism-based; details: salmonella enterica subsp. enterica serovar typhimurium
Salmonella typhimurium [17] = test: Genotoxicity in Salmonella typhimurium TA98 assessed as revertant colonies at 5 uL/plate in absence of Sprague-Dawley rat S9 metabolic activation after 72 hrs by Ames test (reference value: 1); assay type: toxicity, organism-based; details: salmonella enterica subsp. enterica serovar typhimurium
Salmonella typhimurium [18] = test: Genotoxicity in Salmonella typhimurium TA100 assessed as revertant colonies at 1 uL/plate in presence of Sprague-Dawley rat S9 metabolic activation after 72 hrs by Ames test (reference value: 1); assay type: toxicity, organism-based; details: salmonella enterica subsp. enterica serovar typhimurium
Salmonella typhimurium [19] = test: Genotoxicity in Salmonella typhimurium TA1535 assessed as revertant colonies at 50 uL/plate in absence of Sprague-Dawley rat S9 metabolic activation after 72 hrs by Ames test (reference value: 1); assay type: toxicity, organism-based; details: salmonella enterica subsp. enterica serovar typhimurium
Salmon testes DNA [20] = test: Binding affinity to salmon testes DNA assessed as furocoumarin-pyrimidine base formation in presence of 15 J/cm2 UVA light irradiation by TLC analysis; assay type: nucleic-acid assay; details: Salmonidae
Salmonella typhimurium [21] = test: Genotoxicity in Salmonella typhimurium TA97A assessed as revertant colonies at 100 uL/plate in absence of Sprague-Dawley rat S9 metabolic activation after 72 hrs by Ames test (reference value: 1); assay type: toxicity, organism-based; details: salmonella enterica subsp. enterica serovar typhimurium
Salmonella typhimurium [22] = test: Genotoxicity in Salmonella typhimurium TA1535 assessed as revertant colonies at 50 uL/plate in presence of Sprague-Dawley rat S9 metabolic activation after 72 hrs by Ames test (reference value: 1); assay type: toxicity, organism-based; details: salmonella enterica subsp. enterica serovar typhimurium
Salmonella typhimurium [23] = test: Genotoxicity in Salmonella typhimurium TA98 assessed as revertant colonies at 100 uL/plate in absence of Sprague-Dawley rat S9 metabolic activation after 72 hrs by Ames test (reference value: 1); assay type: toxicity, organism-based; details: salmonella enterica subsp. enterica serovar typhimurium
K562 = test: Cytotoxicity against human K562 cells after 2 days by cell counting analysis; assay type: cell-based; details: k562, 48 h
Salmon testes DNA [24] = test: Induction of damage in salmon testes DNA at 100 uM in absence of 2.5 to 7.5 J/cm2 UVA irradiation by ethidium bromide dye-based agarose gel electrophoresis analysis; assay type: nucleic-acid assay; details: salmonidae
IB3-1 [25] = test: Inhibition of TNF-alpha induced IL-10 production in human IB3-1 cells at 1 uM preincubated for 5 hrs followed by TNF-alpha stimulation and measured after 24 hrs relative to control; assay type: functional; summary of the method: as §1
Salmonella typhimurium [26] = test: Genotoxicity in Salmonella typhimurium TA1535 assessed as revertant colonies at 100 uL/plate in presence of Sprague-Dawley rat S9 metabolic activation after 72 hrs by Ames test (reference value: 1); assay type: toxicity, organism-based; details: salmonella enterica subsp. enterica serovar typhimurium
Salmonella typhimurium [27] = test: Genotoxicity in Salmonella typhimurium TA97A assessed as revertant colonies at 10 uL/plate in presence of Sprague-Dawley rat S9 metabolic activation after 72 hrs by Ames test (reference value: 1); assay type: toxicity, organism-based; details: salmonella enterica subsp. enterica serovar typhimurium
Salmonella typhimurium [28] = test: Genotoxicity in Salmonella typhimurium TA97A assessed as revertant colonies at 5 uL/plate in presence of Sprague-Dawley rat S9 metabolic activation after 72 hrs by Ames test (reference value: 1); assay type: toxicity, organism-based; details: salmonella enterica subsp. enterica serovar typhimurium
Homo sapiens = species on record: Homo sapiens; test: Inhibition of NF-kappaB (unknown origin) assessed as decrease in NF-kappaB/DNA interaction at 12.5 uM using 32P-labeled target NF-kappaB double-stranded oligonucleotide after 30 mins by EMSA

IC50 [10]: 7.4 µM
Activity (Salmon testes DNA [20]): inactive
inhibition (Homo sapiens): Active
Compound: CCc1cc2c(C(C)C)cc(=O)oc2c2c(C)coc12
inhibition at 1 µM (IB3-1 [1]): > 20%
T/C (Salmonella typhimurium [2]): 1.1
T/C (Salmonella typhimurium [3]): 0.6
T/C (Salmonella typhimurium [4]): 0.7
T/C (Salmonella typhimurium [5]): 1.2
inhibition at 1 µM (IB3-1 [6]): > 20%
Activity (U-251): Non-Toxic
T/C (Salmonella typhimurium [7]): 0.8
T/C (Salmonella typhimurium [8]): 1.1
inhibition at 1 µM (IB3-1 [9]): > 20%
T/C (Salmonella typhimurium [11]): 0.9
T/C (Salmonella typhimurium [12]): 1.3
T/C (Salmonella typhimurium [13]): 1.5
T/C (Salmonella typhimurium [14]): 0.9
T/C (Salmonella typhimurium [15]): 0.8
T/C (Salmonella typhimurium [16]): 1.1
T/C (Salmonella typhimurium [17]): 1.2
T/C (Salmonella typhimurium [18]): 1.1
T/C (Salmonella typhimurium [19]): 1
T/C (Salmonella typhimurium [21]): 1
T/C (Salmonella typhimurium [22]): 1
T/C (Salmonella typhimurium [23]): 1.2
Activity (K562): Non-Toxic
Activity (Salmon testes DNA [24]): Not Active
inhibition at 1 µM (IB3-1 [25]): > 20%
T/C (Salmonella typhimurium [26]): 0.8
T/C (Salmonella typhimurium [27]): 1.2
T/C (Salmonella typhimurium [28]): 1.1
